Data reported in article PMC4033650 (ACS Chemical Biology, 2014).
Read-outs that look alike come from different tables or passages of the source. Positions of bridges follow the written chain, without caps; N, C: chain ends. Non-standard residues stand in square brackets, D forms with d. Residues, ends and D or L forms follow the SMILES beside them. *: point of attachment. Gly(octyl) = CCCCCCCC[C@H](N)C(=O)O; Octanoyl = CCCCCCCC(=O)*; Dab = NCC[C@H](N)C(=O)O

Assays:
[1] = Pharmacokinetics after single-dose intravenous administration in rats; details: rat, in vivo
purified LPS = assay: Dansyl-polymyxin LPS displacement binding assay
Outline: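 LPS was purified from bacteria, and its molar concentration was set by the purpald Kdo assay. Test compound binding to LPS was read as displacement of a synthetic dansyl-polymyxin probe, using the group's published protocol.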

[2] = test system: polymyxin-resistant clinical isolates of P. aeruginosa, A. baumannii, and K. pneumoniae; assay: MIC screen against polymyxin-resistant Gram-negative clinical isolates; format: cell-based; details: for MICs: polymyxin-resistant clinical isolates of P. aeruginosa, A. baumannii, K. pneumoniae
Outline: (§1)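 Broth microdilution in cation-adjusted Mueller–Hinton broth. […] Plates were incubated 18–20 h at 37 °C. MIC was taken as the lowest concentration inhibiting visible growth.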

[3] = test system: polymyxin-resistant clinical isolate of P. aeruginosa; assay: Neutropenic mouse lung infection model; format: in vivo; details: 24 h after single-dose treatment (40 mg/kg); inoculum 5.42 ± 0.54 log CFU/lung
Outline: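 The model used neutropenic mice with lung infection, following the group's earlier protocol. One polymyxin-susceptible and one polymyxin-resistant P. aeruginosa strain were used. Lung bacterial burden was counted at 0 and 24 h after treatment.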

[4] = Tolerability after bolus dose in rats; format: in vivo, rat; details: intravenous bolus, 0.75 mg/kg
[5] = Tolerability after bolus dose in mice; format: in vivo, mouse; details: subcutaneous bolus, 40 mg/kg
[6] = test system: panel of ATCC and clinical isolates; assay: MIC in the presence of Mg2+; format: cell-based; details: addition of 16 mM of Mg2+; data not shown
Outline: as §1

[7] = test system: polymyxin-susceptible P. aeruginosa ATCC 27853; assay: MIC by broth microdilution, P. aeruginosa ATCC 27853; format: cell-based, Pseudomonas aeruginosa
Outline: (§2)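 Broth microdilution was run in cation-adjusted Mueller–Hinton broth in polypropylene plates. The inoculum was about 10^6 cfu/mL, mixed 1:1 with broth containing test compound (0 to 128 mg/L). Plates were incubated 18–20 h at 37 °C. MIC was the lowest concentration with no visible growth.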

human red blood cells = assay: Hemolysis of human red blood cells; format: cell-based; details: concentrations up to 32 mg/L
[8] = test system: polymyxin-resistant clinical P. aeruginosa isolate; assay: MIC by broth microdilution, polymyxin-resistant P. aeruginosa isolate; format: cell-based, Pseudomonas aeruginosa
Outline: as §2

[9] = test system: polymyxin-resistant clinical P. aeruginosa isolate; assay: Static time-kill, polymyxin-resistant P. aeruginosa isolate; format: cell-based, Pseudomonas aeruginosa; details: 32 mg/L
[10] = rats ref 23; cited from earlier work
[11] = Nephrotoxicity in mice, kidney histopathology; format: in vivo, mouse; details: subcutaneous, accumulated dose 105 mg/kg
Outline: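 Mice (three groups, n = 3) received subcutaneous injections over 3–4 days to an accumulated 105 mg/kg of test compound or polymyxin B sulfate, with a saline control. Kidneys were formalin-fixed (10%) and sectioned through cortex, medulla and papilla, then stained and graded: grade 1 (mild tubular damage) = 1, grade 2 (severe, necrosis) = 4, grade 3 (cortical necrosis/infarction) = 10.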

[12] = Plasma protein binding by equilibrium dialysis; format: in vitro ADME; details: pooled healthy human plasma

| Compound | Vd [1] [L/kg] | clearance [1] [mL/min/kg] | half-life [1] [h] | higher LPS binding affinity compared to PMB and colistin (purified LPS) | antimicrobial activity ([2]; panel of polymyxin-resistant Gram-negative clinical isolates) | bacterial burden in the lungs [3] [log CFU/lung] | adverse effects [4] | adverse effects [5] | increase in MICs on addition of Mg2+ [6] [fold] | MIC [7] [µg/mL] | hemolysis of human red blood cells (human red blood cells) | MICs [2] [mg/L] | MIC [8] [µg/mL] | bacterial killing in time-kill [9] | half-life [10] [h] | total clearance [10] [mL/min/kg] | volume of distribution [10] [L/kg] | histological grade of kidney lesions [11] | plasma protein binding (bound) [12] [%] |
| --- | --- | --- | --- | --- | --- | --- | --- | --- | --- | --- | --- | --- | --- | --- | --- | --- | --- | --- | --- |
| CCCCCCCC[C@@H]1NC(=O)[C@@H](Cc2ccccc2)NC(=O)[C@H](CCN)NC(=O)[C@@H](NC(=O)[C@H](CCN)NC(=O)[C@@H](NC(=O)[C@H](CCN)NC(=O)CCCCCCC)[C@@H](C)O)CCNC(=O)[C@H]([C@@H](C)O)NC(=O)[C@H](CCN)NC(=O)[C@H](CCN)NC1=O [FADDI-002] (Octanoyl-[Dab]T[Dab][Dab][Dab][dF][Gly(octyl)][Dab][Dab]T; lactam 4-C) | 0.195 to 0.313 | 0.66 to 1.3 | 2.77 to 3.4 | up to 27.1 fold | potent antimicrobial activity | 4.75 ± 0.80 | no adverse effects were observed | no adverse effects were observed | ≤ 2 | – | – | – | – | – | – | – | – | – | – |
| colistin | – | – | – | – | – | 6.71 ± 0.46 | – | – | – | 1 | no detectable hemolysis | > 128 | > 128 | no killing was observed | 1.24 | 5.2 | 0.496 | – | – |
| Polymyxin B [PMB] | – | – | – | – | – | – | – | – | 16 | – | no detectable hemolysis | > 128 | – | – | – | – | – | grade 1 | ~51 |
